Experimental findings from ChEMBL document CHEMBL1909601, “Synthesis and structure-activity relationship studies of dihydronaphthyridinediones as a novel structural class of potent and selective PDE7 inhibitors” (Bioorg Med Chem Lett, 2011) are described below.

A value given as a limit tells only on which side of the number the result lay.

Test [1] concerns the target 3',5'-cyclic-AMP phosphodiesterase 4A (Homo sapiens, UniProt P27815). The experiment in a line: Inhibition of human recombinant PDE4A4 expressed in baculovirus infected insect Sf21 cells after 30 mins by scintillation proximity assay. In outline:
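Full-length human recombinant enzyme expressed in baculovirus-infected Sf21 cells. Scintillation proximity assay with 500 nM [3H]-cAMP substrate in 80 mM Tris/10 mM MgSO4, pH 7.4. Incubated 30 min at 37 °C, then SPA beads added and plates counted. Background taken in presence of 10 µM rolipram. IC50 reported.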

Test [2] concerns the target High affinity 3',5'-cyclic-AMP phosphodiesterase 7A (Homo sapiens, UniProt Q13946). The test is described as follows: Inhibition of human recombinant PDE7A1 expressed in baculovirus infected insect Sf21 cells after 30 mins by scintillation proximity assay. The gist of the method: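 Full-length human recombinant PDE7A1 produced in baculovirus-infected Sf21 cells. SPA read-out with [3H]-cAMP at 20 nM in 80 mM Tris/10 mM MgSO4, pH 7.4. Reaction run 30 min at 37 °C before bead addition and scintillation counting. Background measured without enzyme. IC50 derived.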

The species named for the next test is Homo sapiens. The experiment in a line: Selectivity ratio of IC50 for human recombinant PDE4A4 to IC50 for human recombinant PDE7A1. In outline: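 Ratio of IC50 values for the two enzymes. PDE4A4 run at 500 nM [3H]-cAMP with a 10 µM rolipram background; PDE7A1 run at 20 nM [3H]-cAMP with a no-enzyme background. Both used full-length human enzymes from Sf21 cells, 30 min at 37 °C, pH 7.4 Tris/MgSO4, SPA read-out.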

In test [3] the target is Dual specificity calcium/calmodulin-dependent 3',5'-cyclic nucleotide phosphodiesterase 1B (Homo sapiens, UniProt Q01064). The test is described as follows: Inhibition of human recombinant PDE1B.
The target of test [4] is cGMP-dependent 3',5'-cyclic phosphodiesterase (Homo sapiens, UniProt O00408). The experiment in a line: Inhibition of human recombinant PDE2A.
Test [5] has as its target High affinity cGMP-specific 3',5'-cyclic phosphodiesterase 9A (Homo sapiens, UniProt O76083). The experiment in a line: Inhibition of human recombinant PDE9A.
Test [6] deals with cAMP and cAMP-inhibited cGMP 3',5'-cyclic phosphodiesterase 10A (Homo sapiens, UniProt Q9Y233). The test is described as follows: Inhibition of human recombinant PDE10A.
In test [7] the target is High affinity cAMP-specific and IBMX-insensitive 3',5'-cyclic phosphodiesterase 8A (Homo sapiens, UniProt O60658). The experiment in a line: Inhibition of human recombinant PDE8A.
The target in test [8] is cGMP-specific 3',5'-cyclic phosphodiesterase (Homo sapiens, UniProt O76074). The experiment in a line: Inhibition of human recombinant PDE5A.
The target of test [9] is Dual 3',5'-cyclic-AMP and -GMP phosphodiesterase 11A (Homo sapiens, UniProt Q9HCR9). The test is described as follows: Inhibition of human recombinant PDE11A.
In test [10] the target is cGMP-inhibited 3',5'-cyclic phosphodiesterase 3A (Homo sapiens, UniProt Q14432). The experiment in a line: Inhibition of human recombinant PDE3A.
The nature of test [11]: Inhibition of bovine PDE6. Further details: species or system Bos taurus.

Sequence of High affinity 3',5'-cyclic-AMP phosphodiesterase 7A (Q13946 whole entry): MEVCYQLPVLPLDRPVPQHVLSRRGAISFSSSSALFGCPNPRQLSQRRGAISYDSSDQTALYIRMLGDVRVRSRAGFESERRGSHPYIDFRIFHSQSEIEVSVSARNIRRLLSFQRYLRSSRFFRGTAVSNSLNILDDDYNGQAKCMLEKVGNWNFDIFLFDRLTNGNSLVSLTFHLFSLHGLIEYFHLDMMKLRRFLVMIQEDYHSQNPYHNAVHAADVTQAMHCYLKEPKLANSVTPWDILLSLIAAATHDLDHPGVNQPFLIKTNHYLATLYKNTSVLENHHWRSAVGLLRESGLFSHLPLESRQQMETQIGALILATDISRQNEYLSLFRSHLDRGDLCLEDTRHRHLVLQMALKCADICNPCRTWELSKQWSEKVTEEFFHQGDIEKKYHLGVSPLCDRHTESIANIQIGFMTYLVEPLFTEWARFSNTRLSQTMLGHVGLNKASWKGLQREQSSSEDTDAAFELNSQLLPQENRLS
Sequence of 3',5'-cyclic-AMP phosphodiesterase 4A (P27815 whole entry): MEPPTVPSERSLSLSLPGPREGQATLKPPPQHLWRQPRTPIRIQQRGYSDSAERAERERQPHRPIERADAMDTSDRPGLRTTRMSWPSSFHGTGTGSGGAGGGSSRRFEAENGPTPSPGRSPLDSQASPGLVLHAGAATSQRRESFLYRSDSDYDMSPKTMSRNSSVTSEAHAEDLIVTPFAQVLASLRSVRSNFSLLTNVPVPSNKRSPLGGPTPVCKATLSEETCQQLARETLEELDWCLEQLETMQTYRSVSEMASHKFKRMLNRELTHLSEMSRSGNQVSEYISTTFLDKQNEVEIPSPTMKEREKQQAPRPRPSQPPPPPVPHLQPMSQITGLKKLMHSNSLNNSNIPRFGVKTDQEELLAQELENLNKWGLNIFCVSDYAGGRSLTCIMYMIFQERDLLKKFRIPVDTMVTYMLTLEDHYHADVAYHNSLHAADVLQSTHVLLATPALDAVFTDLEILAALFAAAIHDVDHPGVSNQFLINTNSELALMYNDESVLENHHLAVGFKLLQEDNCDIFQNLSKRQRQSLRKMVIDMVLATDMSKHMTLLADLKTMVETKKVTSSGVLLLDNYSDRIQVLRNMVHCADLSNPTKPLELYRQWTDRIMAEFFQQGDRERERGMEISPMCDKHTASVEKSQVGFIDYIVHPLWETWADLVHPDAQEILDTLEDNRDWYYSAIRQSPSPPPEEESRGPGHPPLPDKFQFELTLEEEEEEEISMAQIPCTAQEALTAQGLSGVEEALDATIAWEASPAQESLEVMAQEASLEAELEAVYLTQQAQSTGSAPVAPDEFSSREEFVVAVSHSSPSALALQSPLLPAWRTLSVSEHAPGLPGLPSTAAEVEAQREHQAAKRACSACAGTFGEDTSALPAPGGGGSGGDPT
Sequence of Dual specificity calcium/calmodulin-dependent 3',5'-cyclic nucleotide phosphodiesterase 1B (Q01064 whole entry): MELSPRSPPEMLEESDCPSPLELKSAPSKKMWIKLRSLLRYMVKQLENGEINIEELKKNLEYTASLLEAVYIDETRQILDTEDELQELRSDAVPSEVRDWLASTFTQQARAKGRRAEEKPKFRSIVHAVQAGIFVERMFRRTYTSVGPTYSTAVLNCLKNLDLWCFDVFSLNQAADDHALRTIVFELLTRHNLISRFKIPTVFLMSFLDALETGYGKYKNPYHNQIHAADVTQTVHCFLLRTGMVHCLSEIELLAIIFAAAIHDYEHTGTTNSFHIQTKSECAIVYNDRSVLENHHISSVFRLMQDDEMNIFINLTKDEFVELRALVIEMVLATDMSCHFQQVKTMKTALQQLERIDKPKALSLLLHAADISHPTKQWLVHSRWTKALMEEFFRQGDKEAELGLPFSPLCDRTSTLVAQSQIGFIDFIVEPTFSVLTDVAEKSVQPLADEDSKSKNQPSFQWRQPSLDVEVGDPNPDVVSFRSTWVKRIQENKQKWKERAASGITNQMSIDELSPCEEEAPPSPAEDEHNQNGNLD
Sequence of Dual 3',5'-cyclic-AMP and -GMP phosphodiesterase 11A (Q9HCR9 whole entry): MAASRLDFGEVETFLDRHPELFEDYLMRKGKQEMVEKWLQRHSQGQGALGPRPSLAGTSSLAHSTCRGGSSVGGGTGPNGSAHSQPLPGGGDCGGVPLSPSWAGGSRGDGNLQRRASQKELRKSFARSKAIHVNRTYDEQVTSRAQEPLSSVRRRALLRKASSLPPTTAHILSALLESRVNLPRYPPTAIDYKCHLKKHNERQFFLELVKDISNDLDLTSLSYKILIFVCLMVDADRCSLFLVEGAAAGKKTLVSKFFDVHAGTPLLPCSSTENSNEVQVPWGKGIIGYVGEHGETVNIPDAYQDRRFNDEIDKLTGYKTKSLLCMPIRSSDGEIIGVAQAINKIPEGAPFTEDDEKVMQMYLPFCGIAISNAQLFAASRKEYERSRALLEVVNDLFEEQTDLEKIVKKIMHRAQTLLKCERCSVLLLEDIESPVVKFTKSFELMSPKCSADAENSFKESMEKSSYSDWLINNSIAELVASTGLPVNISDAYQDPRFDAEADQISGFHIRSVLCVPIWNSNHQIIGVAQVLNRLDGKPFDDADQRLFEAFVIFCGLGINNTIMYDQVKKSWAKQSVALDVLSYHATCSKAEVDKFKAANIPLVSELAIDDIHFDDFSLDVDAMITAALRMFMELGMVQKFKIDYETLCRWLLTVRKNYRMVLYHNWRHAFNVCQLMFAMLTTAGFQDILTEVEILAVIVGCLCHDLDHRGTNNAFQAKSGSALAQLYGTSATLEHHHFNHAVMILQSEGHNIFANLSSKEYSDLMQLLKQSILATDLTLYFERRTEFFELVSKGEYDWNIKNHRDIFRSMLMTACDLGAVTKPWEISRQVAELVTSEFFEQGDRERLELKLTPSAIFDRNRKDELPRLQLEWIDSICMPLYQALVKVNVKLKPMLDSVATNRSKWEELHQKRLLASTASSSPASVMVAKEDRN
Sequence of cAMP and cAMP-inhibited cGMP 3',5'-cyclic phosphodiesterase 10A (Q9Y233 whole entry): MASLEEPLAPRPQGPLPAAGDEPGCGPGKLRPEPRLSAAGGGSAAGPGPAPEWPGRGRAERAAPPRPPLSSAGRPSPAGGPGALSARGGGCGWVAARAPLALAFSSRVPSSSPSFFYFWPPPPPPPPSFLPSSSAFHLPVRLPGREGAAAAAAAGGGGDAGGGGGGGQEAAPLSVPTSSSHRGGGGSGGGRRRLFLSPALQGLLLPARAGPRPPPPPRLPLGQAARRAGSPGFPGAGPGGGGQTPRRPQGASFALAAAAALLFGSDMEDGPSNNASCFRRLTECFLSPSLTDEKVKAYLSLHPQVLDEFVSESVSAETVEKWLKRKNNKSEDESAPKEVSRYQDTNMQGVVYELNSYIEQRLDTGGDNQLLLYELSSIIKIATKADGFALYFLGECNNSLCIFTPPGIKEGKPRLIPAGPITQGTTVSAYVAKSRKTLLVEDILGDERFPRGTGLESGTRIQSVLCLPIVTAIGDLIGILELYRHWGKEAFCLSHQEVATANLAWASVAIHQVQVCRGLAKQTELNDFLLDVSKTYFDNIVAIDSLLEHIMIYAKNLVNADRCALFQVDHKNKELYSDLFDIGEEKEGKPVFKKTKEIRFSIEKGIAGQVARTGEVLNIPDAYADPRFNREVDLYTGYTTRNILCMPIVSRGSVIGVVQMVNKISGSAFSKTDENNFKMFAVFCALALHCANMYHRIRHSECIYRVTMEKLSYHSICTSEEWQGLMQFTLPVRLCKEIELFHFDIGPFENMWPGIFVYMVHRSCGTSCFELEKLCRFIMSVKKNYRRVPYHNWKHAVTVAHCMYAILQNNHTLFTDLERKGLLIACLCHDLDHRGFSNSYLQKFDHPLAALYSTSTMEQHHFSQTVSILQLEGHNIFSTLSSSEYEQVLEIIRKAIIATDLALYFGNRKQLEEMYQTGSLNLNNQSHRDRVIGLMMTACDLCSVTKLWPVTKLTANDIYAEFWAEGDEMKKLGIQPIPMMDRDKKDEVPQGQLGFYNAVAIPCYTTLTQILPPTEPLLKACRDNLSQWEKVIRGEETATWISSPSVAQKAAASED
Sequence of High affinity cGMP-specific 3',5'-cyclic phosphodiesterase 9A (O76083 whole entry): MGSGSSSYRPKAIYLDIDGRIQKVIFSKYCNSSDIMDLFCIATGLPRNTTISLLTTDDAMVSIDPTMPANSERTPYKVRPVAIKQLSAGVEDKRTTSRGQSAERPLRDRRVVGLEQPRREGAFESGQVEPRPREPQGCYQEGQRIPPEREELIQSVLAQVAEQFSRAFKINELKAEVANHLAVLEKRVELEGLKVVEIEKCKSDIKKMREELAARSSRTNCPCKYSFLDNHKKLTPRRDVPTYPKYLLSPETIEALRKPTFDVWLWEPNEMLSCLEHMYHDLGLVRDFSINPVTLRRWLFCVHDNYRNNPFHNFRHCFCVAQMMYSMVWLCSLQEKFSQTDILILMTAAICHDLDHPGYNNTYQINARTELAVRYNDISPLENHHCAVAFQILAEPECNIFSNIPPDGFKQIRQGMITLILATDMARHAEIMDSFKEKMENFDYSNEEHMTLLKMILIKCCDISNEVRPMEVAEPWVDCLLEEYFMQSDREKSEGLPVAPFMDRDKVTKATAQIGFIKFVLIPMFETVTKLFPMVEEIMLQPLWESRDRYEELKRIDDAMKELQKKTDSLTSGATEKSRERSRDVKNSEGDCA

For `CC(=O)Nc1ccc(NC(=O)c2cn(Cc3c(F)cccc3Cl)c3ccc(=O)[nH]c3c2=O)cc1`, the results for the IC50 in test [1] and in test [2] were 362 nM and 17 nM, respectively. In the test filed under Homo sapiens, the Ratio IC50 was 6.

As for `CC(=O)c1ccc(NC(=O)c2cn(Cc3c(F)cccc3Cl)c3ccc(=O)[nH]c3c2=O)cc1`, the IC50 in test [1] stood at 161 nM; in test [2], 18 nM. Further, in the test filed under Homo sapiens, the Ratio IC50 was 6.

As for `CCN(CC)c1ccc(NC(=O)c2cn(Cc3c(F)cccc3Cl)c3ccc(=O)[nH]c3c2=O)cc1`, the IC50 in test [3], in test [4], in test [5], in test [1], in test [6] and in [7] was over 5000 nM in each case. For the same compound, the IC50 in test [8] was over 5000 nM; in test [9] it was over 5000 nM; in test [2], 60 nM; in test [10] it was over 5000 nM; in test [11], over 5000 nM. For the same compound, the Ratio IC50 in the test listed under Homo sapiens is over 83.

Regarding `CS(=O)(=O)c1ccc(NC(=O)c2cn(Cc3c(F)cccc3Cl)c3ccc(=O)[nH]c3c2=O)cc1`, the IC50 in test [1] was 73 nM; in [2], 12 nM. The Ratio IC50 in the test listed under Homo sapiens is 6.

`O=C(Nc1ccc(N2CCOCC2)cc1)c1cn(Cc2c(F)cccc2Cl)c2ccc(=O)[nH]c2c1=O`: the IC50 in test [3], in test [4], in test [5], in [1], in test [6] and in test [7] was over 1000 nM in each case. Also, the IC50 is over 1000 nM in test [8]; over 1000 nM in test [9]; 13 nM in test [2]; over 1000 nM in test [10]; over 1000 nM in [11]. Moreover, in the test filed under Homo sapiens, the Ratio IC50 is over 77.

In the case of `CN(C)c1ccc(NC(=O)c2cn(Cc3c(F)cccc3Cl)c3ccc(=O)[nH]c3c2=O)cc1`, the IC50 in test [1] stood at 402 nM; in test [2] it was 39 nM. Besides, the Ratio IC50 in the test filed under Homo sapiens was 6.

Turning to `NC(=O)c1cccc(NC(=O)c2cn(Cc3c(F)cccc3Cl)c3ccc(=O)[nH]c3c2=O)c1`, the IC50 in test [1] is 580 nM; in test [2], 44 nM. For the same compound, in the test listed under Homo sapiens, the Ratio IC50 stood at 6.

Regarding `NS(=O)(=O)c1ccc(NC(=O)c2cn(Cc3c(F)cccc3Cl)c3ccc(=O)[nH]c3c2=O)cc1`, the IC50 in test [1] is 385 nM; in test [2] it was 20 nM. In the test listed under Homo sapiens, the Ratio IC50 stood at 19.
